In the library only some 0.7% were active in any assay of this set; here they are far more common.
Glyco luc inh = increase of ERlucT glycosylation luciferase signal, primary screen, N-linked glycosylation inhibitor project, D54 ERlucT cells, luminescence, set 2; D54 ERlucT glycosylation luciferase reporter, 24 h; percent of 100 nM tunicamycin response; reporter increase, % at 12.5 µM; 360,000 compounds, 0.23% hits; AID 588692, 2011;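 active = mean luciferase reporter signal, scaled so untreated is 0 and the glycosylation-blocking control 100, at or above a set limit in every replicate; inconclusive = mean reaches the limit but not every replicate does; inactive = mean below the limit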;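 note: luciferase carries N-glycosylation sites so blocking glycosylation raises the light; 0% = median of neutral control wells and 100% = median of 100 nM tunicamycin wells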
RAD52 anneal inh = RAD52 DNA annealing inhibitors, primary screen, biochemical, FRET, single point, set 2. DNA repair protein RAD52 homolog (Homo sapiens), P43351. recombinant RAD52 DNA annealing, FRET fluorescence. inhibition, % at 18.7 µM. 360,000 compounds, 0.46% hits. AID 651710, 2012;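 active = every replicate showing at least 50% inhibition; inconclusive = mean inhibition at least 50% but not in every replicate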
RAD54 branch = inhibitors of human RAD54 branch migration, primary screen, biochemical, fluorescence, single point; DNA repair and recombination protein RAD54-like (Homo sapiens), Q92698; RAD54 Holliday junction branch migration, FAM/BHQ fluorescence; inhibition, % at 10.4 µM; 360,000 compounds, 0.14% hits; AID 602329, 2012;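 active = mean normalized replicate activity at least 40 and at least half of replicates scoring 40 or more; inconclusive = only one of the two criteria met; inactive = mean below 40 and under half of replicates reaching 40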;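 note: 0% = median of neutral control wells and 100% = median of positive control wells; inhibitors cause a drop in the FAM fluorescence signal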
Target sequence (Q92698 whole entry, looked up): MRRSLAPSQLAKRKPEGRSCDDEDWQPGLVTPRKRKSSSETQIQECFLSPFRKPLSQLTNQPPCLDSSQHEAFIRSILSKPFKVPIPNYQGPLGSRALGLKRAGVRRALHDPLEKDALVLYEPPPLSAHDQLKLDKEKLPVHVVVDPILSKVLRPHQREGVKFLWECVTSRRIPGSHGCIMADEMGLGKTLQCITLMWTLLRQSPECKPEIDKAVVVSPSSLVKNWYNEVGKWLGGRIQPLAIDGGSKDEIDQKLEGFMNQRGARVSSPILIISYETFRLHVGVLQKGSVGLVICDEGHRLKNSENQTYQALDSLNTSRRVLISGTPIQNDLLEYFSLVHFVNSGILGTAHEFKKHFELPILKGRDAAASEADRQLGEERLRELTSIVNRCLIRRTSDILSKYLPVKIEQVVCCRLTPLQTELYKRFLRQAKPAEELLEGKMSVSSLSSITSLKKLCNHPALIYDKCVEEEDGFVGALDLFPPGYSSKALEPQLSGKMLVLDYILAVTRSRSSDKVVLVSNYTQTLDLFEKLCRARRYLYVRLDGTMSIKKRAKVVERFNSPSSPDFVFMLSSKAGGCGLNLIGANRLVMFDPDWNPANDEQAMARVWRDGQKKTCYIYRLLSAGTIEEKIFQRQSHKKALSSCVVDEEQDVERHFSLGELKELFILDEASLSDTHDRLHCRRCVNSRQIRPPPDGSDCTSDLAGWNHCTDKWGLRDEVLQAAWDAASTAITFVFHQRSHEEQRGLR
CaV13 ICDI inh = Disruptors of the CACNA1D IQ motif to Ca2+-dependent inactivation inhibitor domain association, primary screening, Förster resonance energy transfer in intact living …; HEK cells, CFP/YFP FRET ICDI-IQ, plate reader, 10 min; percent FRET-ratio fall versus neutral wells; 340,000 compounds, 0.098% hits; inhibition, % at 12.3 µM; AID 743397;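 active = mean replicate inhibition of at least 30% and at least 1% of replicates passing that level; inconclusive = only one of the two criteria is met; inactive = neither criterion is met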;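 note: 0% = median of the neutral control wells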
FN deposit inh = inhibitors of fibronectin matrix deposition, primary screen, AH1F cells, Alexa488-fibronectin fluorescence, plate reader | 350,000 compounds, 0.086% hits | AID 743247, 2014 | AH1F fibroblasts, overnight | inhibition, % at 12.6 µM;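 active = mean inhibition across replicates of 30% or more, regardless of how many single replicates reach that level; inconclusive = mean under 30% yet at least half of replicates reach 30%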;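 note: positive control wells lacked labelled fibronectin entirely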
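Assay system: AH1F fibroblasts / Quantity: 10000 cells per well / Medium: DMEM plus 2% serum, read in PBS / Reagent: labelled fibronectin 24 nM / Dosing: single dose, pinned / Times: 1 h cell attachment, overnight exposure to compound and label / Signal: fluorescence, ex 485 nm, em 525 nm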
DNA binding = DNA binding of candidate compounds, dose response, artefact control for RAD54 inhibitor project, biochemical, fluorescence polarization, cherry-pick. shares compounds with RAD54 branch. Acridine orange-DNA displacement, 20 min. AC50, µM (series often up to 35 µM), for the others: top-dose activity change, negative = DNA binding. 460 compounds, 8% hits. AID 651673, 2012;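 active = signal drop giving an AC50 within twice the top valid tested concentration of each sample, actives reach about 35 µM in these data; inactive = activity opposite to expected, plus the rest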;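 note: polarization loss reports compound binding to salmon sperm DNA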
RAD52 DNA ctr = DNA-binding compounds via dye displacement, dose response, artefact control for RAD52 inhibitor project, biochemical, fluorescence polarization, cherry-pick; shares compounds with RAD52 anneal inh; Salmon sperm DNA/acridine orange FP displacement; AC50, µM; 1,000 compounds, 8% hits; AID 652128, 2013;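 active = fitted half-maximal concentration for signal loss at or below twice the highest dose tested, in every separate run, actives reach about 64 µM in these data; inconclusive = runs disagree, or flat partial signal loss, or poor fit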
Active calls of the source: *.

`COc1ccc(/C=C/C(=O)c2ccc([N+](=O)[O-])o2)cc1` gave Glyco luc inh -6, RAD52 anneal inh -13, RAD54 branch 3, CaV13 ICDI inh -7 and FN deposit inh -4.
CCN(CC)CCCNC(=O)c1cc2c(-c3cccc(OC)c3)nn(C)c2s1 was read as Glyco luc inh 17, RAD52 anneal inh 92*, RAD54 branch 73*, CaV13 ICDI inh -14, FN deposit inh 3, DNA binding inactive and RAD52 DNA ctr inactive.
Screening Cc1noc(C)c1NC(=O)N(C)C[C@@H]1Oc2ccc(NS(=O)(=O)c3cn(C)cn3)cc2CC(=O)N([C@H](C)CO)C[C@@H]1C returned RAD52 anneal inh 23, RAD54 branch -2 and FN deposit inh -10.
For O=C(NCc1cccs1)C1Cc2c(-c3ccc(Cl)cc3)ccnc2O1 (stereo not drawn) the results were Glyco luc inh 21, RAD52 anneal inh 4, RAD54 branch -2, CaV13 ICDI inh -6 and FN deposit inh -1.
N=c1c(C(=O)NCCN2CCOCC2)cc2c(=O)n3ccccc3nc2n1CCc1ccccc1 was read as Glyco luc inh 8, RAD52 anneal inh 57*, RAD54 branch 63*, CaV13 ICDI inh 21, FN deposit inh -1, DNA binding -9% and RAD52 DNA ctr inactive.
For O=C(N/N=C/c1ccc(OC(F)F)cc1)c1ccc(Br)cc1 the results were Glyco luc inh -2, RAD54 branch -1 and CaV13 ICDI inh -6.
`COc1ccc(S(=O)(=O)N[C@H]2CC[C@@H](CC(=O)N3CCC(Cc4ccccc4)CC3)O[C@@H]2CO)cc1` gave RAD52 anneal inh -9 and RAD54 branch 1.
For CCN1[C@@H]2c3ccc(-c4ccccc4)c(=O)n3C[C@H]1[C@H](CO)[C@H]2C(=O)NCCCN1CCOCC1 the results were RAD52 anneal inh -7 and RAD54 branch 3.
`CN(C)CCNC(=O)c1cccc(-c2cnc3c(NC=O)cc(-c4ccc(C(=O)N5CCOCC5)cc4)cn23)c1` gave Glyco luc inh 1, RAD52 anneal inh 63*, RAD54 branch inconclusive, CaV13 ICDI inh -4, FN deposit inh 7, DNA binding -5% and RAD52 DNA ctr inactive.
Cn1c(=O)n(C)c2cc(NC(=O)c3ccccc3)ccc21 was read as Glyco luc inh 10, RAD52 anneal inh -2, RAD54 branch -2 and CaV13 ICDI inh -6.
`Cc1cc(C)cc(NC(=S)NCc2cccn2C)c1` gave Glyco luc inh -3, RAD52 anneal inh 65*, CaV13 ICDI inh -5 and RAD52 DNA ctr inactive.
`Cc1ccc(C(=O)C[n+]2ccc(Cc3ccccc3)cc2)cc1` gave Glyco luc inh -7, RAD52 anneal inh -5, CaV13 ICDI inh -10 and FN deposit inh -1.
CCN1CCN(c2cc(C)c3cc(NC(=S)N4CC(C)CC(C)C4)ccc3n2)CC1 (stereo not drawn) was read as Glyco luc inh -6, RAD52 anneal inh 52*, RAD54 branch inconclusive, CaV13 ICDI inh -3, FN deposit inh -7, DNA binding -9% and RAD52 DNA ctr inactive.
CCCNC(=O)C[C@H]1CC[C@H]2[C@H](COc3ccc(NC(=O)NC(C)C)cc3C(=O)N2C)O1 was read as RAD52 anneal inh 9, RAD54 branch -8 and FN deposit inh -19.
C[C@@H]1CN([C@@H](C)CO)C(=O)c2cc(NC(=O)Nc3ccccc3)ccc2O[C@@H](C)CCCCO[C@H]1CN(C)C(=O)c1ccccc1 was read as RAD52 anneal inh -10, RAD54 branch -11 and FN deposit inh 8.
For COc1ccc(CN(C)C[C@@H]2Oc3ccc(NC(=O)NC4CCCCC4)cc3C(=O)N([C@H](C)CO)C[C@H]2C)cc1 the results were RAD52 anneal inh -4 and RAD54 branch 40.
Screening Cc1nc(Nc2ccncc2)c2oc3ccccc3c2n1 returned Glyco luc inh -8, RAD52 anneal inh 40 and CaV13 ICDI inh -8.
Screening C[C@@H]1CCCCO[C@H](CN(C)S(=O)(=O)c2cn(C)cn2)[C@H](C)CN([C@@H](C)CO)C(=O)c2cc(NC(=O)NC3CCCCC3)ccc2O1 returned RAD52 anneal inh 1 and RAD54 branch -2.
For CC1CCCN(CCCNC(=O)c2cc3c(Cl)nc4ccccc4c3s2)C1 (stereo not drawn) the results were Glyco luc inh inconclusive, RAD52 anneal inh 67*, RAD54 branch 92*, CaV13 ICDI inh -4, FN deposit inh 5, DNA binding -7% and RAD52 DNA ctr 39µM*.
For COc1cccc2sc3cc(NCCCN4CCOCC4)ccc3c(=O)c12 the results were Glyco luc inh 6, RAD52 anneal inh 62*, RAD54 branch 78*, CaV13 ICDI inh -5, FN deposit inh -4, DNA binding 3% and RAD52 DNA ctr inactive.
CC(C)OCC(O)CN1CCN(CCN2C(=O)c3cccc4cccc(c34)C2=O)CC1 (stereo not drawn) was read as Glyco luc inh 33*, RAD52 anneal inh 93*, RAD54 branch 79*, CaV13 ICDI inh -2, FN deposit inh 5, DNA binding -13% and RAD52 DNA ctr inactive.
`Cn1c2ccccc2c(=O)c2cc(NCCCN3CCOCC3)ccc21` gave Glyco luc inh 19, RAD52 anneal inh 70*, RAD54 branch 116*, CaV13 ICDI inh -10, FN deposit inh 16, DNA binding 2% and RAD52 DNA ctr inactive.
For Cc1ccsc1-c1cc2nc(NCCCN(C)C)n(C)c(=O)c2s1 the results were Glyco luc inh 4, RAD52 anneal inh 58*, RAD54 branch inconclusive, CaV13 ICDI inh -7, FN deposit inh -2, DNA binding 3% and RAD52 DNA ctr inactive.
Screening O=C(Nc1nnc(COc2ccc(Br)cc2)s1)c1ccco1 returned Glyco luc inh 1, RAD52 anneal inh -11, RAD54 branch -6, CaV13 ICDI inh -5 and FN deposit inh -3.

Source: PubChem (Broad Institute)
